Screening results: PubChem BioAssay, several laboratories
A selection: hits, their analogues and other compounds. The true share with any hit is near 9.4%.
Lmaj promast: Leishmania major promastigote growth inhibition | Leishmania major promastigotes, resazurin fluorescence viability | inhibition, % at 10 µM | hit rate 9% among 200,000; in the data active means inhibition above about 50%;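 further: promastigotes grown with compound for 44 hours at 28 °C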
T cruzi repl: blocks replication of Trypanosoma cruzi | T. cruzi beta-gal in NIH3T3, luminescence, 90 h | inhibition, % (test concentration not listed) | hit rate 1.4% among 300,000;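 active means mean inhibition across valid replicates above about 55%, limit read from the data; inconclusive means mean below that limit but half or more replicates reach it; inactive means mean below it, under half of replicates reach it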;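 further: signal also drops with host cell toxicity which is not excluded here; 0% = plate median of DMSO wells and 100% = zero luminescence signal; higher percent means less beta-gal luminescence so fewer parasites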
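assay system = mouse NIH/3T3 fibroblasts infected with β-gal-expressing T. cruzi Tulahuen C4 | input = 5,000 NIH/3T3 host cells per well | buffer or medium = DMEM plus 2% FBS | timing = 3 h host attachment, then at least 90 h co-culture | measured by = GalScreen luminescence, 60 min | evaluation = luminescence reflecting intracellular parasite burden, expressed as percent inhibition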
CSC inhib: cancer stem cell inhibition; inhibition, % at 7.5 µM; AID 2717; hit rate 1.1% among 300,000; cancer stem cell-like cells viability, luminescence; in the data active means inhibition above about 75%; inconclusive means no clear call, values can overlap the other calls; tested in HMLE shEcad cells
Beta apoptosis: beta cell apoptosis inhibition. INS-1E cytokine-induced death, ATP luminescence, 48 h; percent of positive-control rescue, neutral wells zero. protection from apoptosis, % (concentration not given with the values). hit rate 0.8% among 300,000. AID 435005;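 active means Every replicate reaches about 75%, or at least half do and their mean reaches it too, limit read from the data; inconclusive means At least half of replicates reach the limit but their mean does not; inactive means Under half of replicates reach the limit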;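 further: 0% = cytokine-treated negative control wells and 100% = positive control rescue; higher means more ATP so stronger rescue from cytokine killing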
Mdm2-MdmX inh: human Mdm2/MdmX binding inhibition | SaOS-2 split-luciferase Mdm2/MdmX complementation, luminescence | inhibition, % at 8 µM | hit rate 3% among 330,000;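 active means inhibition of at least 50% at 8 µM in the primary screen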
SKKanGAS inh: inhibitors of SKKanGAS S. pyogenes growth in kanamycin (SK-promoter or general growth effect); BacTiter-Glo, 6 h; inhibition, % at 7.5 µM; hit rate 1.3% among 300,000;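 active means mean replicate score, as percent of positive control median, at least 50; inconclusive means mean below 50 but one replicate at or above 50; inactive means mean and every replicate below 50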;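 further: strain carries kanamycin resistance gene driven by streptokinase promoter and grows in 40 µg/ml kanamycin; loss of luminescence reflects streptokinase promoter inhibition or plain growth inhibition; 0% = median of DMSO wells and 100% = positive control at its reference dose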
* = called active by the depositor; u = inconclusive; x = no result shown.

SMILES | Lmaj promast | T cruzi repl | CSC inhib | Beta apoptosis | Mdm2-MdmX inh | SKKanGAS inh
Cn1c(=O)n(Cc2ccc(F)cc2)c(=O)c2c1nc1n2CCCN1C1CCCCC1 | 3 | 34 | 78* | 11 | 43 | 11
COc1ccc(/C=N/OCC(=O)N2CC3(C)CC2CC(C)(C)C3)cc1 (stereo not given) | 38 | 5 | 110* | -6 | 3 | -1
O=C(/C=C/c1ccc([N+](=O)[O-])cc1)NCCSc1ccccc1 | -2 | 9 | x | -1 | 11 | 2
CCCCCCSc1cccc(-c2nc3ccc(C)cn3c2NCc2ccccc2)c1 | x | 14 | 80* | 3 | -2 | 33
CCNC(=S)NNc1nc(N2CCCCC2)nc(N2CCOCC2)n1 | -4 | 0 | 1 | x | 17 | 3
C=C1CCC[C@]2(C)C[C@H]3OC(=O)C(CN4CCOCC4)[C@H]3C[C@@H]12 (stereo not given in full) | x | -35 | 12 | -7 | 30 | -3
Cc1ccc(S(=O)(=O)N2CCN(S(=O)(=O)c3ccccc3)C2c2ccc(N(C)C)cc2)cc1 (stereo not given) | 89* | 26 | -6 | 3 | 12 | -13
O=S1(=O)N=C(Nc2ccc(O)cc2)c2ccccc21 | 1 | -8 | -13 | x | 4 | 1
CCOc1ccccc1CN1CCCC(CNC(=O)Cc2ccc(OC)cc2)C1 (stereo not given) | x | 59* | 1 | -4 | -83 | 0
N#Cc1c(-c2ccc(Cl)cc2)c2c([nH]c1=O)-c1ccccc1OC2 | x | 2 | 12 | x | 22 | 16
COc1cccc(NC(=O)CN2C(=O)COc3ccc(S(=O)(=O)N4CCCCCC4)cc32)c1 | x | 9 | -10 | -4 | 29 | 0
C=CCNc1ncnc2ccccc12 | 22 | -16 | x | x | 21 | 4
C/C(=C/c1ccccc1)C(=O)N1CCN(c2ccccc2F)CC1 | x | 10 | -13 | -2 | 12 | 5
COC(=O)c1ccc(-n2c(C)cc(C(=O)COC(=O)CNS(=O)(=O)c3ccc(C)cc3)c2C)cc1 | -8 | 15 | -15 | -6 | -1 | 8
COCCNC(=O)C(=O)N/N=C(\C)CC(=O)Nc1cccnc1 | 0 | -5 | -4 | -4 | -9 | -6
Cc1cccc(CNc2ccc(C(CC(N)=O)NC(=O)c3ccccc3)cc2[N+](=O)[O-])c1 (stereo not given) | x | 0 | 60 | -5 | 13 | 2
CC(C)(C)N(Cc1ccccc1)C(=O)COC(=O)c1cccc([N+](=O)[O-])c1 | 8 | -10 | -3 | -2 | -3 | 6
CC(=O)NC(NC(=S)N1CCCCCC1)C(Cl)(Cl)Cl (stereo not given) | -1 | -21 | 5 | -2 | 12 | -1
Cc1oc2c(c1C(=O)O)C(=O)c1ccccc1C2=O | 100* | 3 | 2 | -12 | 24 | 23
COc1cc(-c2nnc(CSc3nnc(Nc4ccc(C(C)C)cc4)s3)o2)cc(OC)c1OC | 71* | 19 | 58 | 17 | 28 | 18
CC(=O)/C(=N\Nc1ccccc1)Sc1cccc2cccnc12 | -5 | -1 | -4 | -2 | -10 | 0
CC(C)(C)N1CSC(=S)N(Cc2ccccc2)C1 | 91* | -12 | 11 | 0 | 44 | 15
CN1c2ccccc2C(C)(C)C12CC(c1ccc(Cl)c(S(=O)(=O)N3CCCC3)c1)=NO2 (stereo not given) | 69* | 27 | -3 | 7 | 8 | 2
Cc1cc(C)c(C)c(S(=O)(=O)N2CCN(C(=O)C3CCC3)CC2)c1C | x | 13 | 5 | -3 | 23 | -5
COc1ccc(-c2nn(-c3ccccc3)cc2/C=N/NC(=S)NC(C)C)cc1OC | 61* | 20 | 18 | 37 | 32 | 18
SMILES | Lmaj promast | T cruzi repl | CSC inhib | Beta apoptosis | Mdm2-MdmX inh | SKKanGAS inh
Cc1csc(N/N=C\c2cccnc2)n1 | 7 | -16 | 13 | 2 | -8 | -18
COc1cccc(C(=O)Nc2nc3ccccc3[nH]2)c1 | 29 | 12 | 1 | 13 | -61 | 31
Cc1cc(CNC(=O)COC(=O)C2CC3CCCC(C2)C3=O)cc(C)c1O (stereo not given) | x | x | -4 | 11 | -2 | x
O=C1/C(=C/c2cccnc2)Oc2cc(OS(=O)(=O)c3ccccc3)ccc21 | 57* | -2 | 8 | 3 | -1 | 2
Cc1ccc(Nc2nnc(C3C(=O)N(C)C4(C)CC3c3cc(Br)ccc3O4)s2)cc1 (stereo not given) | 69* | 22 | -8 | -9 | 13 | 36
O=C(/C=C/c1ccc(Br)o1)Nc1nccs1 | -8 | -6 | 10 | 2 | -95 | -7
Fc1ccccc1CNc1cc(Cl)cc(Cl)c1 | 2 | -5 | 7 | 2 | 10 | 73*
O=S(=O)(NNc1ccc(Cl)nn1)c1ccc(F)cc1 | 91* | -7 | 10 | -2 | 17 | -2
CC(C)Nc1nc(NC(C)C)nc(N(C)N)n1 | 24 | 1 | -4 | -4 | 5 | 56*
COc1cc(OC)c(-c2nn3c(-c4ccco4)nnc3s2)cc1OC | 82* | x | x | x | x | x
O=C(CN1CCNCC1)NCCSc1ccc(Cl)cc1 | 88* | 1 | x | -7 | 13 | -2
CC(C)C(=O)Nc1ccc(C(=O)NCc2cccnc2)cc1 | -7 | 30 | 44 | 107* | 0 | 0
COCCN1Cc2cccc(C(=O)Nc3c(C)cc(C)cc3C)c2C1=O | 72* | 15 | -6 | -7 | -22 | 1
O=C(O)C1=CCNCC1 | x | -14 | -8 | -5 | 15 | -3
CCOC(=O)c1c(C)n(CC(O)CN(CC)CC)c2cc(Br)c(OC)cc12 (stereo not given) | 89* | 40 | 9 | 5 | 4 | 5
Cc1ccc(NCCC(=O)c2cccs2)cc1C | 43 | 5 | 5 | -7 | -3 | 6
CC(OC(=O)CCC(=O)c1cccs1)C(=O)NC1CCCCC1C (stereo not given) | x | x | x | 2 | 0 | x
O=C(Nc1ccon1)c1csc2ccccc12 | -5 | -1 | 0 | 0 | 28 | -14
c1ccc(-c2ccccc2OCCCCN2CCCCC2)cc1 | 95* | 15 | 16 | 4 | 6 | -2
COCCN(C(=O)CSc1nc(N)cc(=O)[nH]1)c1c(N)n(Cc2ccccc2)c(=O)[nH]c1=O | x | -4 | -1 | -4 | -2 | -9
O=C(c1cc(COc2ccc(F)cc2Cl)on1)N(Cc1ccncc1)CC1CCCO1 (stereo not given) | 37 | 70* | -9 | 1 | 20 | -2
CC(=O)CSc1ncnc2nc[nH]c12 | -4 | -2 | -2 | -8 | 21 | -4
COc1ccc(OC)c(C2C(C(=O)Nc3nc4ccccc4s3)=C(C)NC3=C2C(=O)CCC3)c1 (stereo not given) | 98* | 33 | -5 | -1 | -12 | 8
COc1cc(OC)cc(C(=O)N/N=C\c2ccoc2)c1 | x | 15 | -11 | -6 | -2 | -4
CCN1CCN(c2ccc(S(=O)(=O)N3CCCCC3)cc2NC(=O)c2cccc(C(F)(F)F)c2)CC1 | x | 68* | 4 | -3 | 30 | 2
CCN(CC(=O)NCc1ccc(Cl)cc1)C(=O)c1ccc(S(=O)(=O)NCc2ccco2)cc1 | x | -7 | -4 | 0 | -7 | -1
